In the library only some 2.6% were active in any assay of this set; here they are far more common.
MT stabilize HCS = microtubule stabilization, imaging screen | HeLa tubulin immunostaining HCS, 24 h; share of cells brighter than vehicle mean+2SD | 200,000 tested, 0.83% active | AID 2205 | % tubulin-high responders, % at 10 µM;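 active = plate Z-score above 3 for both tubulin-high and condensed-nucleus cell shares, with cell loss under 80%, at 10 µM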;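 also: anti alpha tubulin signal scored within the nucleus-defined area of each cell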
NPY-Y2 PAM-ag = potentiators or agonists of human neuropeptide Y receptor Y2; cells expressing NPY-Y2, potentiator/agonist read-out; P49146; 220,000 tested, 0.45% active; activation, % at 3.6 µM; in the data active = activation above about 27%;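 also: cells stimulated with NPY near EC25 plus isoproterenol at EC100; 0% = vehicle plus submaximal agonist and 100% = vehicle plus saturating agonist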
NPY-Y1 antag = NPY-Y1 (human) receptor antagonism | 200,000 tested, 1% active | HEK293-CNG Y1 cells, membrane potential fluorescence; NPY at EC95, then isoproterenol | P25929 | inhibition, % at 3.6 µM | AID 1040;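 active = inhibition above the campaign mean inhibition of all tested compounds plus 3 SD, cut at about 20% in these data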;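 also: 0% = DMSO wells given NPY plus isoproterenol and 100% = isoproterenol alone without NPY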
Target sequence (P25929 whole entry, looked up): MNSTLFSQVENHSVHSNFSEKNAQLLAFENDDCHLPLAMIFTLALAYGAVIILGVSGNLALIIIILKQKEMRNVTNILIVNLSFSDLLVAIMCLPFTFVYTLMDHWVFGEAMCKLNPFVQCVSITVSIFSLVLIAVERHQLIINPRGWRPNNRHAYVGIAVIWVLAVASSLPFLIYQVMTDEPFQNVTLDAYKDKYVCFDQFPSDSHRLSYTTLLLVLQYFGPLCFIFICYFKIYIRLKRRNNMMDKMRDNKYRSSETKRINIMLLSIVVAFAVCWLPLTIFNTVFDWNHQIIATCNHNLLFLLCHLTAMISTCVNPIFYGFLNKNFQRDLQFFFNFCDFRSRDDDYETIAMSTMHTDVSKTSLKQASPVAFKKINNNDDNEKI
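Benchmarks – high control isoproterenol alone, low control NPY with isoproterenol · Material – HEK293 Y1/CNG channel cell line · Times – dye 3 h, compound 60 min room temperature, stimulation 45 min · Probe or stimulus – NPY (25 nM), isoproterenol (1 µM), Ro 20-1724 (25 µM) · Evaluation – % inhibition of NPY effect · Signal – fluorescence, membrane potential probe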
NPY-Y1 PAM-ag = potentiators or agonists of human neuropeptide Y receptor Y1. P25929. NPY-Y1 expressing cells, potentiator/agonist activation. activation, % at 3.6 µM. 220,000 tested, 0.37% active. AID 1304; in the data active = activation above about 33%, passing the limit was not always enough;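 also: cells stimulated with NPY at EC10 then isoproterenol at EC100; 0% = low agonist plus stimulus and 100% = saturating agonist plus stimulus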
NPY Y2 blocker = antagonists of human neuropeptide Y receptor Y2 | P49146 | NPY-Y2 expressing cells, antagonist mode | inhibition, % at 2.7 µM | 140,000 tested, 0.99% active; in the data active = inhibition above about 17%;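 also: 0% = vehicle with agonist challenge and 100% = reference antagonist with challenge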
bCat nuc transl = beta-catenin nuclear translocation modulation; HeLa beta-catenin nuclear translocation, immunofluorescence imaging; nuclear translocation activity, % at 5 µM; 190,000 tested, 0.3% active; AID 1665;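 active = nuclear translocation activity above 50% at 5 µM, with a well cell count of 50 or more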;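 also: per-cell ratio of nuclear to cytoplasmic median beta-catenin stain intensity; plate controls were DMSO negative control for no effect and GSK-3 inhibitor IX positive control for full effect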
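Test system: human HeLa cells, endogenous beta-catenin. Times: 24 h compound exposure, 37°C. Measured by: beta-catenin immunofluorescence imaging with DAPI.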
* marks the source's active call; other numbers are inactive results; nt = not tested or not shown.

SMILES	MT stabilize HCS	NPY-Y2 PAM-ag	NPY-Y1 antag	NPY-Y1 PAM-ag	NPY Y2 blocker	bCat nuc transl
CC1(C)CC(=O)C2=C(C1)NC(=O)CC2c1ccc(N(CCC#N)CCC#N)cc1 (centres undefined)	3.0	11.2	-2.5	13.9	2.8	-0.5
Cc1ccc(S(=O)(=O)NCCCCCC(=O)Nc2c(C)n(C)n(-c3ccccc3)c2=O)cc1	4.2	9.4	-2.1	3.1	nt	4.1
COc1ccccc1CNc1nc2ccccc2n1CCN1CCCCC1	2.9	-8.3	22.6*	-37.6	20.7*	-4.5
O=C(Nc1cccc(Cl)c1)c1cccc(Oc2ccc([N+](=O)[O-])cc2Cl)c1	7.9	8.5	1.7	-8.2	1.9	7.6
Cc1cc2oc(=O)cc(Cn3nnc(-c4ccc(Cl)cc4)n3)c2cc1C(C)C	2.2	15.8	-0.9	2.7	11.5	-0.1
CCC1N=C(SC)NC(C)=C1C(=O)c1ccccc1 (centres undefined)	3.4	13.7	2.8	4.0	nt	4.0
NC(=O)N/N=C/c1c(Sc2nnnn2-c2ccccc2)nc2ccccn2c1=O	nt	-17.6	nt	-16.3	nt	-0.9
CCc1cccc(CC)c1NC(=O)COC(=O)C1(c2ccc(Cl)cc2)CCCC1	3.8	5.7	40.2*	-26.2	18.6*	1.1
CN1CCN(c2ccc(NC(=O)c3ccc(-c4ccc(Br)cc4)o3)cc2)CC1	2.7	31.6*	-0.5	41.2*	nt	-3.4
O=C(O)[C@H](Cc1ccccc1)NC(=O)N1CCOCC1	7.8	2.7	1.9	-13.8	2.1	1.2
CCOc1cc(S(=O)(=O)N2CC=C(c3ccc(F)cc3)CC2)c(OCC)cc1-n1cnnn1	45.3*	4.3	2.6	-21.8	1.4	0.7
COC(=O)Cc1c[nH]c2cccc(OCC(O)CN(Cc3ccccc3)C(C)C)c12 (centres undefined)	5.6	89.9*	-14.3	97.3*	4.0	0.3
CN1CCN(NC(=O)c2ccc(Br)s2)CC1	nt	11.6	nt	-11.7	nt	-1.4
Cc1ccc(OCc2ccc(C(=O)NN)o2)c([N+](=O)[O-])c1	nt	-8.2	nt	17.2	nt	-0.7
CCOc1ccccc1C(=O)N1CCN(c2cccc(Cl)c2)CC1	14.8*	-13.6	29.9*	-17.3	17.4*	68.6*
O=C(/C=C/c1ccc(Br)o1)Nc1nnc(C2CC2)s1	nt	0.8	nt	5.6	nt	2.3
O=[N+]([O-])c1cc(Cl)ccc1N1CCN(c2cccc(C(F)(F)F)c2)CC1	2.4	-6.5	20.1*	6.1	20.5*	0.6
COc1ccc2c(c1)C(C)CC(C)(C)N2C(=O)CSc1nc2ccccc2s1 (centres undefined)	3.8	-5.4	35.1*	-26.0	28.6*	1.4
CCCC/C(O)=C1\C(=O)CCCC1=NCCc1c(C)[nH]c2ccccc12	nt	-9.1	nt	14.9	nt	-0.2
CC1=C(C)SC(=C(C#N)c2nnc(N3CCOCC3)n2-c2ccccc2)S1	nt	nt	nt	nt	nt	-3.7
O=C(/C(=C/c1ccc(Cl)cc1)c1nc2ccccc2[nH]1)c1ccccc1	46.7*	-5.3	5.5	2.2	6.1	-0.4
CCc1cc(=O)oc2c(C)c(OS(C)(=O)=O)ccc12	9.2	-22.0	8.1	-37.8	3.1	nt
O=c1[nH]c(/C=C/c2cccc3ccccc23)nc2ccccc12	4.2	-13.8	0.8	-3.1	nt	0.0
COC(=O)CNC(c1ccccc1)c1cc(C)ccc1NC(=O)CNC(=O)OCc1ccccc1 (centres undefined)	2.5	-21.8	29.0*	-34.3	37.8*	-1.4
COC(=O)[C@@]1(Cc2ccccc2)[C@H]2c3cc(C(=O)N4CCCC4)n(Cc4ccsc4Br)c3C[C@H]2CN1C(=O)c1ccccc1	8.1	0.6	48.6*	15.7	22.7*	-4.9
SMILES	MT stabilize HCS	NPY-Y2 PAM-ag	NPY-Y1 antag	NPY-Y1 PAM-ag	NPY Y2 blocker	bCat nuc transl
COc1ccc2nc(Nc3nc(C)c(C(C)=O)s3)sc2c1	5.1	34.2*	-1.8	40.7*	-2.8	-2.0
O=C1/C(=C/c2ccccc2)NC(=S)N1C(c1ccccc1)c1ccccc1	35.8*	-9.5	0.3	-10.1	1.8	60.8*
CCNc1nc(NCC)nc(SCCOC(=O)c2ccccc2)n1	3.1	-1.9	7.9	-23.2	2.1	0.1
COc1ccc(-n2c(=O)c3ccccc3n(Cc3cccc(C)c3)c2=O)cc1OC	2.9	12.2	0.5	0.6	nt	0.0
COc1ccc(NC(=O)CCCc2c[nH]c3ccccc23)cc1OC	2.4	-3.1	0.5	-6.0	1.4	-1.8
CC12CCC(C(=O)Nc3ccncc3)(CC1O)C2(C)C (centres undefined)	nt	-0.6	nt	-9.0	nt	1.1
CC(=O)Nc1nc2ccc(-c3nc4ccccc4o3)cc2s1	2.3	37.4*	-14.7	46.2*	-5.9	3.6
NNC(=O)c1sccc1OCc1cccc(C(F)(F)F)c1	3.2	-17.8	6.4	-33.2	nt	-2.1
COc1ccc(/C=N\NS(=O)(=O)c2ccc(Cl)cc2)cc1COc1ccccc1[N+](=O)[O-]	3.1	7.0	0.4	4.0	1.2	1.3
O=C(Cc1cccc(C(F)(F)F)c1)Nc1ccccc1	3.9	9.1	1.8	-13.4	nt	-2.1
COc1ccc(NS(=O)(=O)c2cc(N/C(=N\S(=O)(=O)c3ccccc3)c3ccc(F)cc3)ccc2Cl)cc1	12.4*	22.7	-2.3	39.2	7.5	nt
Cc1ccc(NC(=O)c2cc(Cl)nc3ccccc23)cc1	1.1	-62.1	31.5*	-65.5	21.4*	-0.4
COC(=O)c1ccc(NC(=S)NC(=O)c2cc(-c3ccccc3)nc3ccccc23)cc1	0.6	3.6	41.4*	-119.6	23.1*	0.3
CCN(CC)c1ccc(S(=O)(=O)N2CCOCC2)cc1NC(=O)CSc1n[nH]c(N)n1	nt	-3.0	nt	-6.3	nt	-1.5
CC(C)NCC(O)COc1ccc(CC(N)=O)cc1 (centres undefined)	2.5	15.3	-0.9	14.0	2.4	-1.5
CCOC(=O)c1oc2ccc(S(=O)(=O)n3nc(-c4ccc(Cl)cc4)cc3N)cc2c1C	17.1*	3.6	7.1	1.4	-0.9	-1.5
COc1ccc(C(=O)C2CCCN(C(=O)c3noc4c3CCCC4)C2)c(C)c1 (centres undefined)	2.9	-12.3	6.8	-18.1	nt	-1.7
NC(=O)COC(=O)c1ccc(NS(=O)(=O)c2ccc3c(c2)OCCO3)cc1	nt	-13.0	nt	-2.3	nt	1.9
Cc1cc2c(cc1C)C(c1cc(Br)ccc1F)CC(=O)N2 (centres undefined)	27.5*	-0.4	1.3	-14.5	1.6	23.1
N=C1C(c2nc3ccccc3s2)=C(O)CN1c1ccccc1	27.9*	-6.6	1.0	-2.9	nt	-0.2
CCOC(=O)c1[nH]c(C)c(C(=O)Nc2ccc(C)c(Cl)c2)c1C	3.8	-14.1	-2.6	-28.1	3.1	0.2

Source: PubChem BioAssay (several laboratories)
